Test results reported in ChEMBL document CHEMBL1146085, “Nanomolar inhibitors of the peptidyl prolyl cis/trans isomerase Pin1 from combinatorial peptide libraries” (J Med Chem, 2006).
Blank lines part the entries; values can stand above or below the molecule they belong to. Where a SMILES comes first, the peptide text is derived from it. [ ]: non-standard residue; d: D form. The star is where a group is joined. dalloThr(PO3H2) = C[C@@H](OP(=O)(O)O)[C@@H](N)C(=O)O; alloThr(PO3H2) = C[C@H](OP(=O)(O)O)[C@H](N)C(=O)O; Biotin = O=C1N[C@H]2[C@H](CS[C@H]2CCCCC(=O)*)N1; Phe(4-tBu) = CC(C)(C)c1ccc(C[C@H](N)C(=O)O)cc1; Bip = N[C@@H](Cc1ccc(-c2ccccc2)cc1)C(=O)O; pT = C[C@@H](OP(=O)(O)O)[C@H](N)C(=O)O; 2Nal = N[C@@H](Cc1ccc2ccccc2c1)C(=O)O; Bta = N[C@@H](Cc1csc2ccccc12)C(=O)O; Tic = O=C(O)[C@@H]1Cc2ccccc2CN1; 2Thi = N[C@@H](Cc1cccs1)C(=O)O; Cha = N[C@@H](CC1CCCCC1)C(=O)O; Tle = CC(C)(C)[C@H](N)C(=O)O; Pip = O=C(O)[C@@H]1CCCCN1; NMeA = CN[C@@H](C)C(=O)O

Key:
[1] = target: T1, Peptidyl-prolyl cis-trans isomerase NIMA-interacting 1 (Homo sapiens, UniProt Q13526); experiment: Inhibition of human Pin1 PPIase Activity by protease free PPIase assay
Procedure, shortened: (§1)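 Protease-free PPIase assay using Abz-Ala-Glu-Pro-Phe-NH-Np as substrate in 35 mM HEPES, pH 7.8, at 10 °C. Ki derived from concentration-dependent measurement of remaining Pin1 activity.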

[2] = tested on: HeLa; experiment: Stability in HeLa cells after 5 hrs incubation; format: ADME, cell-based; settings: human
Procedure, shortened: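 Peptide incubated 5 h in whole HeLa cell lysate without phosphatase or protease inhibitors. Biotin-conjugated species pulled down on streptavidin Sepharose and analysed by mass spectrometry. Separately, 5 µM peptide analysed by capillary electrophoresis in 50 mM sodium phosphate, pH 7.0, detected at 220 nm, against a reference sample in buffer alone.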

[3] = target: Peptidyl-prolyl cis-trans isomerase NIMA-interacting 4 (Homo sapiens) (UniProt Q9Y237); experiment: Inhibition of Par14 at 500 uM
Chain of Peptidyl-prolyl cis-trans isomerase NIMA-interacting 4 (Homo sapiens) (Q9Y237 whole entry): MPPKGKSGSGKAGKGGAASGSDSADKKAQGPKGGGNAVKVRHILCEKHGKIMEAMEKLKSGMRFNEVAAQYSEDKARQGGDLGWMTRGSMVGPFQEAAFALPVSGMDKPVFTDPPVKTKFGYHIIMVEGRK

[4] = target: Peptidyl-prolyl cis-trans isomerase FKBP1A (Homo sapiens) (UniProt P62942); experiment: Inhibition of FKBP12 at 500 uM
Chain of Peptidyl-prolyl cis-trans isomerase FKBP1A (Homo sapiens) (P62942 whole entry): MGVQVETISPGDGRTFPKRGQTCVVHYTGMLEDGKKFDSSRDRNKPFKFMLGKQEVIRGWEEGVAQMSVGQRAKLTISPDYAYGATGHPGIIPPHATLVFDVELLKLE

[5] = target: Peptidyl-prolyl cis-trans isomerase A (Homo sapiens) (UniProt P62937); experiment: Inhibition of Cyp18 at 500 uM
Chain of Peptidyl-prolyl cis-trans isomerase A (Homo sapiens) (P62937 whole entry, looked up): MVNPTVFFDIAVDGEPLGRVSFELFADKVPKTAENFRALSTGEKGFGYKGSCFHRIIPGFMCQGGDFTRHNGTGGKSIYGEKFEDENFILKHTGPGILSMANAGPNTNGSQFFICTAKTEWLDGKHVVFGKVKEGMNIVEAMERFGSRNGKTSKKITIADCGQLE

[6] = target: Mitogen-activated protein kinase 1 (Homo sapiens) (UniProt P28482); experiment: Inhibition of ERK2 at 500 uM
Chain of Mitogen-activated protein kinase 1 (Homo sapiens) (P28482 whole entry): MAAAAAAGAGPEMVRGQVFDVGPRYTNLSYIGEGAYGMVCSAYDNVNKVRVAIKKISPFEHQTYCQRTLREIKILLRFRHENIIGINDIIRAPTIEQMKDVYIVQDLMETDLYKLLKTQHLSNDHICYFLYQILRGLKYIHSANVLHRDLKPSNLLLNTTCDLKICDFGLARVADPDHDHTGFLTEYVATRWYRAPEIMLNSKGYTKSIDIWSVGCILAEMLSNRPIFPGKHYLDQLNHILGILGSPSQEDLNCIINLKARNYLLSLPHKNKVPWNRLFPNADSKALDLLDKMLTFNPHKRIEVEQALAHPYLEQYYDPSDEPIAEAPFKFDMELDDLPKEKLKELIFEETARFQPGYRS

[7] = target: cAMP-dependent protein kinase (PKA) (Homo sapiens) (UniProt P22694+P17612+P22612); experiment: Inhibition of PKA at 500 uM; format: protein assay
[8] = target: Protein kinase C (PKC) (Homo sapiens) (UniProt O94806+P41743+P17252+P05129+Q05655+P05771+Q05513+Q02156+P24723+Q15139+Q04759); experiment: Inhibition of PKC at 500 uM; format: protein assay
[9] = Inhibition of PP2A at 500 uM
[10] = target: Serine/threonine protein phosphatase PP2B-alpha catalytic subunit (Homo sapiens) (UniProt P16298); experiment: Inhibition of PP2B at 500 uM
[11] = Inhibition of PP1 at 500 uM
[12] = tested on: HeLa; experiment: Cell cycle arrest in HeLa cells by accumulation at G2/M phase; format: functional, cell-based; settings: Homo sapiens
Procedure, shortened: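 HeLa cells loaded with inhibitor or its nonphosphorylated derivative by electroporation at varying concentrations, then cultured 3 days at 37 °C. DNA content measured by flow cytometry to give cell cycle phase fractions. Intracellular inhibitor level measured after cell lysis and centrifugation by reverse-phase HPLC of the supernatant against a standard curve.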

[13] = target: T1, Peptidyl-prolyl cis-trans isomerase NIMA-interacting 1; experiment: Residual PPIase activity of human GST-Pin1
[14] = tested on: Peptidyl-prolyl cis-trans isomerase NIMA-interacting 1 (Homo sapiens), Q13526 [K63A]; experiment: Residual PPIase activity of human GST-Pin1 K63A
[15] = tested on: Peptidyl-prolyl cis-trans isomerase NIMA-interacting 1 (Homo sapiens), Q13526 [S67E]; experiment: Residual PPIase activity of human GST-Pin1 S67E
[16] = target: T1, Peptidyl-prolyl cis-trans isomerase NIMA-interacting 1; experiment: Residual PPIase activity of human GST-Pin1 R68
[17] = target: T1, Peptidyl-prolyl cis-trans isomerase NIMA-interacting 1; experiment: Residual PPIase activity of human GST-Pin1 69A
[18] = tested on: Peptidyl-prolyl cis-trans isomerase NIMA-interacting 1 (Homo sapiens), Q13526 [C113A]; experiment: Residual PPIase activity of human GST-Pin1 C113A
[19] = tested on: Peptidyl-prolyl cis-trans isomerase NIMA-interacting 1 (Homo sapiens), Q13526 [S16E]; experiment: Residual PPIase activity of human GST-Pin1 S16E by protease free PPIase assay; procedure, shortened: as §1
[20] = tested on: Peptidyl-prolyl cis-trans isomerase NIMA-interacting 1 (Homo sapiens), Q13526 [H59A]; experiment: Residual PPIase activity of human GST-Pin1 H59A
[21] = tested on: Peptidyl-prolyl cis-trans isomerase NIMA-interacting 1 (Homo sapiens), Q13526 [S154F]; experiment: Residual PPIase activity of human GST-Pin1 S154F

Activity [2]: Stable
Compound: CC(=O)N[C@@H](Cc1ccccc1)C(=O)N[C@@H](C(=O)N1CCCC[C@H]1C(=O)N[C@@H](Cc1ccc2ccccc2c1)C(=O)N[C@@H](CCC(N)=O)C(N)=O)[C@H](C)OP(=O)(O)O

inhibition [3]: < 10%
inhibition [4]: < 10%
inhibition [5]: < 10%
inhibition [6]: < 10%
inhibition [7]: < 10%
inhibition [8]: < 10%
inhibition [9]: < 10%
inhibition [10]: < 10%
inhibition [11]: < 10%
Compound: CC(=O)N[C@@H](Cc1ccccc1)C(=O)N[C@@H](C(=O)N1CCCC[C@@H]1C(=O)N[C@@H](Cc1ccc2ccccc2c1)C(=O)N[C@@H](CCC(N)=O)C(N)=O)[C@H](C)OP(=O)(O)O
Activity [12]: Dose-dependent effect

IC50 [1]: 20 µM
Compound: CC(=O)N[C@@H](CCCCNC(=O)CCCC[C@@H]1SC[C@@H]2NC(=O)N[C@@H]21)C(=O)N[C@@H](C)C(=O)N[C@@H](C)C(=O)N[C@@H](Cc1ccccc1)C(=O)N[C@H](C(=O)N(C)[C@@H](C)C(=O)N[C@@H](Cc1csc2ccccc12)C(=O)N[C@@H](CCC(N)=O)C(N)=O)[C@H](C)OP(=O)(O)O (Ac-K(Biotin)AAF[alloThr(PO3H2)][NMeA][Bta]Q-NH2)

IC50 [1]: 18 µM
Ki [1]: 0.0048 µM
Compound: CC(=O)N[C@@H](CCCCNC(=O)CCCC[C@@H]1SC[C@@H]2NC(=O)N[C@@H]21)C(=O)N[C@@H](C)C(=O)N[C@@H](C)C(=O)N[C@@H](Cc1ccc(-c2ccccc2)cc1)C(=O)N[C@H](C(=O)N1CCC[C@H]1C(=O)N[C@@H](Cc1ccc2ccccc2c1)C(=O)N[C@@H](CCC(N)=O)C(N)=O)[C@H](C)OP(=O)(O)O (Ac-K(Biotin)AA[Bip][alloThr(PO3H2)]P[2Nal]Q-NH2)

IC50 [1]: 0.21 µM
Ki [1]: 0.183 µM
Activity [13]: 100%
Activity [14]: 0.2%
Activity [15]: 0.3%
Activity [16]: 0.4%
Activity [17]: 0.4%
Activity [18]: 6%
Activity [19]: 100%
Activity [20]: 5.7%
Activity [21]: 35%
Compound: CC(=O)N[C@@H](CCCCNC(=O)CCCC[C@@H]1SC[C@@H]2NC(=O)N[C@@H]21)C(=O)N[C@@H](C)C(=O)N[C@@H](C)C(=O)N[C@@H](Cc1csc2ccccc12)C(=O)N[C@H](C(=O)N1CCCC[C@H]1C(=O)N[C@@H](Cc1ccc2ccccc2c1)C(=O)N[C@@H](CCC(N)=O)C(N)=O)[C@H](C)OP(=O)(O)O (Ac-K(Biotin)AA[Bta][alloThr(PO3H2)][Pip][2Nal]Q-NH2)

IC50 [1]: > 50 µM
Compound: CC(=O)N[C@@H](CCCCNC(=O)CCCC[C@@H]1SC[C@@H]2NC(=O)N[C@@H]21)C(=O)N[C@@H](C)C(=O)N[C@@H](C)C(=O)N[C@@H](Cc1csc2ccccc12)C(=O)N[C@H](C(=O)N1CCC[C@H]1C(=O)N[C@@H](CC1CCCCC1)C(=O)N[C@@H](CCC(N)=O)C(N)=O)[C@@H](C)OP(=O)(O)O (Ac-K(Biotin)AA[Bta][pT]P[Cha]Q-NH2)

IC50 [1]: 8 µM
Compound: CC(=O)N[C@@H](CCCCNC(=O)CCCC[C@@H]1SC[C@@H]2NC(=O)N[C@@H]21)C(=O)N[C@@H](C)C(=O)N[C@@H](C)C(=O)N[C@@H](Cc1ccc(C(C)(C)C)cc1)C(=O)N[C@H](C(=O)N1Cc2ccccc2C[C@H]1C(=O)N[C@@H](Cc1csc2ccccc12)C(=O)N[C@@H](CCC(N)=O)C(N)=O)[C@H](C)OP(=O)(O)O (Ac-K(Biotin)AA[Phe(4-tBu)][alloThr(PO3H2)][Tic][Bta]Q-NH2)

Further lines, the molecule ahead of its results:

Compound: CC(=O)N[C@@H](Cc1csc2ccccc12)C(=O)N[C@H](C(=O)N1CCCC[C@@H]1C(=O)N[C@@H](Cc1ccc2ccccc2c1)C(=O)N[C@@H](CCC(N)=O)C(N)=O)[C@@H](C)OP(=O)(O)O
Ki [1]: 0.258 µM

Compound: CC(=O)N[C@@H](Cc1ccccc1)C(=O)N[C@H](C(=O)N1CCCC[C@@H]1C(=O)N[C@@H](Cc1ccc2ccccc2c1)C(=O)N[C@@H](CCC(N)=O)C(N)=O)[C@H](C)OP(=O)(O)O
Ki [1]: 0.547 µM

Compound: CC(=O)N[C@@H](CCCCNC(=O)CCCC[C@@H]1SC[C@@H]2NC(=O)N[C@@H]21)C(=O)N[C@@H](C)C(=O)N[C@@H](C)C(=O)N[C@@H](Cc1ccc2ccccc2c1)C(=O)N[C@H](C(=O)N1CCC[C@H]1C(=O)N[C@@H](CC1CCCCC1)C(=O)N[C@@H](CCC(N)=O)C(N)=O)[C@H](C)OP(=O)(O)O (Ac-K(Biotin)AA[2Nal][alloThr(PO3H2)]P[Cha]Q-NH2)
IC50 [1]: > 50 µM

Compound: CC(=O)N[C@@H](CCCCNC(=O)CCCC[C@@H]1SC[C@@H]2NC(=O)N[C@@H]21)C(=O)N[C@@H](C)C(=O)N[C@@H](C)C(=O)N[C@@H](Cc1ccc2ccccc2c1)C(=O)N[C@H](C(=O)N1CCC[C@H]1C(=O)N[C@H](C(=O)N[C@@H](CCC(N)=O)C(N)=O)C(C)(C)C)[C@H](C)OP(=O)(O)O (Ac-K(Biotin)AA[2Nal][alloThr(PO3H2)]P[Tle]Q-NH2)
IC50 [1]: > 50 µM

Compound: CC(=O)N[C@@H](CCCCNC(=O)CCCC[C@@H]1SC[C@@H]2NC(=O)N[C@@H]21)C(=O)N[C@@H](C)C(=O)N[C@@H](C)C(=O)N[C@@H](Cc1cccs1)C(=O)N[C@H](C(=O)N(C)[C@@H](C)C(=O)N[C@@H](Cc1ccc2ccccc2c1)C(=O)N[C@@H](CCC(N)=O)C(N)=O)[C@H](C)OP(=O)(O)O (Ac-K(Biotin)AA[2Thi][alloThr(PO3H2)][NMeA][2Nal]Q-NH2)
IC50 [1]: 15 µM

Compound: CC(=O)N[C@@H](CCCCNC(=O)CCCC[C@@H]1SC[C@@H]2NC(=O)N[C@@H]21)C(=O)N[C@@H](C)C(=O)N[C@@H](C)C(=O)N[C@@H](Cc1ccc(-c2ccccc2)cc1)C(=O)N[C@H](C(=O)N1CCC[C@H]1C(=O)N[C@@H](Cc1csc2ccccc12)C(=O)N[C@@H](CCC(N)=O)C(N)=O)[C@H](C)OP(=O)(O)O (Ac-K(Biotin)AA[Bip][alloThr(PO3H2)]P[Bta]Q-NH2)
IC50 [1]: 15 µM

Compound: CC(=O)N[C@@H](CCCCNC(=O)CCCC[C@@H]1SC[C@@H]2NC(=O)N[C@@H]21)C(=O)N[C@@H](C)C(=O)N[C@@H](C)C(=O)N[C@@H](Cc1csc2ccccc12)C(=O)N[C@H](C(=O)N1CCC[C@H]1C(=O)N[C@@H](Cc1ccc2ccccc2c1)C(=O)N[C@@H](CCC(N)=O)C(N)=O)[C@H](C)OP(=O)(O)O (Ac-K(Biotin)AA[Bta][alloThr(PO3H2)]P[2Nal]Q-NH2)
IC50 [1]: 20 µM

Compound: CC(=O)N[C@@H](CCCCNC(=O)CCCC[C@@H]1SC[C@@H]2NC(=O)N[C@@H]21)C(=O)N[C@@H](C)C(=O)N[C@@H](C)C(=O)N[C@@H](Cc1csc2ccccc12)C(=O)N[C@@H](C(=O)N1CCCC[C@H]1C(=O)N[C@@H](Cc1ccc2ccccc2c1)C(=O)N[C@@H](CCC(N)=O)C(N)=O)[C@@H](C)OP(=O)(O)O (Ac-K(Biotin)AA[Bta][dalloThr(PO3H2)][Pip][2Nal]Q-NH2)
Ki [1]: 0.0012 µM
inhibition [3]: < 10%
inhibition [4]: < 10%
inhibition [5]: < 10%
inhibition [6]: < 10%
inhibition [7]: < 10%
inhibition [8]: < 10%
inhibition [9]: < 10%
inhibition [10]: < 10%
inhibition [11]: < 10%

Compound: CC(=O)N[C@@H](CCCCNC(=O)CCCC[C@@H]1SC[C@@H]2NC(=O)N[C@@H]21)C(=O)N[C@@H](C)C(=O)N[C@@H](C)C(=O)N[C@@H](CC1CCCCC1)C(=O)N[C@H](C(=O)N(C)[C@@H](C)C(=O)N[C@@H](Cc1ccc2ccccc2c1)C(=O)N[C@@H](CCC(N)=O)C(N)=O)[C@H](C)OP(=O)(O)O (Ac-K(Biotin)AA[Cha][alloThr(PO3H2)][NMeA][2Nal]Q-NH2)
IC50 [1]: 7 µM

Compound: CC(=O)N[C@@H](CCCCNC(=O)CCCC[C@@H]1SC[C@@H]2NC(=O)N[C@@H]21)C(=O)N[C@@H](C)C(=O)N[C@@H](C)C(=O)N[C@@H](CC1CCCCC1)C(=O)N[C@H](C(=O)N1Cc2ccccc2C[C@H]1C(=O)N[C@@H](Cc1ccc2ccccc2c1)C(=O)N[C@@H](CCC(N)=O)C(N)=O)[C@H](C)OP(=O)(O)O (Ac-K(Biotin)AA[Cha][alloThr(PO3H2)][Tic][2Nal]Q-NH2)
IC50 [1]: 25 µM
